According to ChEMBL document CHEMBL4765495, “Semisynthesis and Biological Evaluation of Platencin Thioether Derivatives: Dual FabF and FabH Inhibitors against MRSA” (ACS Med Chem Lett, 2021):
Values after ≈ are worked out from the molar mass of the structure shown. Active and inactive are the calls of the source. The calls are words filed in the database; no cut-off is given here. Positions of bridges follow the written chain, without caps; N, C: chain ends. Non-standard residues stand in square brackets, D forms with d. Residues, ends and D or L forms follow the SMILES beside them. *: point of attachment. X1 = CC[C@H](C)CCCCC(=O)*; Dab = NCC[C@H](N)C(=O)O

Experiments:
Enterococcus faecalis = assay: Antibacterial activity against Enterococcus faecalis ATCC 29212 assessed as inhibition of bacterial growth measured after 16 hrs by agar plate dilution method; format: functional
Staphylococcus aureus [1] = assay: Antibacterial activity against Staphylococcus aureus ATCC 29213 assessed as inhibition of bacterial growth measured after 16 hrs by agar plate dilution method; format: functional
Summary of the method: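 MIC determined by plate dilution against the reference strain; values from at least two independent experiments.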

Staphylococcus aureus [2] = assay: Antibacterial activity against methicillin sensitive Staphylococcus aureus assessed as inhibition of bacterial growth measured after 16 hrs by agar plate dilution method; format: functional
Summary of the method: (§1)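 Clinical MSSA and MRSA strains isolated from local hospitals; MIC determined by plate dilution; data from at least two independent experiments.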

Staphylococcus aureus [3] = assay: Antibacterial activity against methicillin resistant Staphylococcus aureus assessed as inhibition of bacterial growth measured after 16 hrs by agar plate dilution method; format: functional; summary of the method: as §1
Staphylococcus aureus [4] = assay: Inhibition of Staphylococcus aureus FabH A81V/A111T mutant assessed as bacterial growth inhibition measured after 18 hrs by resazurin dye based broth dilution assay
Summary of the method: (§2)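 S. aureus strains carrying point mutations in the FabH active site; MIC determined by broth dilution; data from at least two independent experiments.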

Staphylococcus aureus [5] = assay: Inhibition of Staphylococcus aureus FabH A81V mutant assessed as bacterial growth inhibition measured after 18 hrs by resazurin dye based broth dilution assay; summary of the method: as §2
Staphylococcus aureus [6] = assay: Antibacterial activity against methicillin resistant Staphylococcus aureus assessed as inhibition of bacterial growth measured after 18 hrs in presence of 10% human serum by resazurin dye based broth dilution assay; format: functional
Escherichia coli [7] = assay: Antibacterial activity against Escherichia coli harboring delta tolC mutant assessed as inhibition of bacterial growth measured after 16 hrs by agar plate dilution method; format: functional
[8] = Binding affinity to His6-tagged Escherichia coli FabF C163Q mutant expressed in Escherichia coli BL21 (DE3) assessed as binding constant measured after 200 sec by isothermal titration calorimetry
Summary of the method: (§3)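 Ligands were dissolved in PBS (10 mM, pH 7.4) and titrated into E. coli FabF(C163Q) in the same buffer. Protein was at 12 or 14 μM and ligand at 250 μM. Thermodynamic parameters (ΔH, ΔS, ΔG, Kd, n) were calculated from the heat of binding. Runs were done at least three times; one representative run was used.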

Escherichia coli [9] = assay: Binding affinity to His6-tagged Escherichia coli FabF C163Q mutant expressed in Escherichia coli BL21 (DE3) assessed as stoichiometry ratio measured after 200 sec by isothermal titration calorimetry; summary of the method: as §3
Escherichia coli [10] = assay: Binding affinity to His6-tagged Escherichia coli FabF C163Q mutant expressed in Escherichia coli BL21 (DE3) assessed as change in enthalpy measured after 200 sec by isothermal titration calorimetry; summary of the method: as §3
Escherichia coli [11] = assay: Binding affinity to His6-tagged Escherichia coli FabF C163Q mutant expressed in Escherichia coli BL21 (DE3) assessed as change in entropy measured after 200 sec by isothermal titration calorimetry; summary of the method: as §3
Escherichia coli [12] = assay: Binding affinity to His6-tagged Escherichia coli FabF C163Q mutant expressed in Escherichia coli BL21 (DE3) assessed Gibbs free energy change measured after 200 sec by isothermal titration calorimetry; summary of the method: as §3
[13] = biological target: T1, 3-oxoacyl-[acyl-carrier-protein] synthase 2 (Staphylococcus aureus) (UniProt Q5TKS0); assay: Binding affinity to His6-tagged Staphylococcus aureus FabF expressed in Escherichia coli BL21 (DE3) assessed as decrease in melting temperature at 10 uM by SYPRO orange based differential scanning fluorimetry
T1 sequence (whole entry): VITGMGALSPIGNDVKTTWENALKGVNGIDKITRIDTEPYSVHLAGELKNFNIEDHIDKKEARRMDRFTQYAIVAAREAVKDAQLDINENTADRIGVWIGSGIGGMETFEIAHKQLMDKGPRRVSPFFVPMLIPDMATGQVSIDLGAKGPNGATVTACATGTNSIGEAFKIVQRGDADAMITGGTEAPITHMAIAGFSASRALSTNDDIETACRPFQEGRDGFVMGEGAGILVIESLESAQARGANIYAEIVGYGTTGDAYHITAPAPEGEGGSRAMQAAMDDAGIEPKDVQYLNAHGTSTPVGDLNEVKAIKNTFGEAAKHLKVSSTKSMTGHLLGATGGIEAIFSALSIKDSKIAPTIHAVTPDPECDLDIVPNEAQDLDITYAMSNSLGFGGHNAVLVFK
Summary of the method: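 S. aureus FabF melting curves were measured by DSF in 20 mM HEPES, 180 mM NaCl, pH 7.5, a buffer selected by screening seven buffers. ΔTm was derived from the melting-temperature shift caused by ligand; n = 4.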

Escherichia coli [14] = assay: Binding affinity to His6-tagged Escherichia coli FabH expressed in Escherichia coli BL21 (DE3) assessed as decrease in melting temperature at 10 uM by SYPRO orange based differential scanning fluorimetry
Summary of the method: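 Purified E. coli FabH melting curves were recorded with and without ligand by thermal-shift fluorometry in 1.0 M Tris-HCl, pH 6.8, a buffer chosen from seven screened. ΔTm was taken from the Tm shift; n = 4.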

Staphylococcus aureus [15] = assay: Antibacterial activity against methicillin resistant Staphylococcus aureus infected in C57BL/6J mouse model of peritonitis assessed as mouse survival at 10 mg/kg, ip administered at 1 and 5 hrs post infection; format: functional, organism-based
Summary of the method: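 Female C57BL/6J mice infected intraperitoneally with 1.5–2.0 × 10^7 CFU MRSA in 5% w/v hog gastric mucin; n = 5 per group; intraperitoneal treatment at 10 mg/kg at 1 and 5 h post-infection; vancomycin 10 mg/kg as control; survival and kidney bacterial load recorded.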

Staphylococcus aureus [16] = assay: Antibacterial activity against methicillin resistant Staphylococcus aureus infected in C57BL/6J mouse model of peritonitis assessed as mouse survival when infected with 2.5x10^7 CFU bacteria at 10 mg/kg, ip administered at 1 and 5 hrs post infection; format: functional, organism-based
Summary of the method: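 Female C57BL/6J mice given a higher intraperitoneal MRSA inoculum of 2.5 × 10^7 CFU; intraperitoneal treatment at 1 and 5 h post-infection; survival recorded.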

SMILES	MIC (Staphylococcus aureus [1]) [µg/mL]	MIC (Staphylococcus aureus [2]) [µg/mL]	MIC (Staphylococcus aureus [3]) [µg/mL]	MIC (Staphylococcus aureus [4]) [µg/mL]	MIC (Staphylococcus aureus [5]) [µg/mL]	MIC (Escherichia coli [7]) [µg/mL]	Activity [13]	Activity (Escherichia coli [14])	also measured
C[C@]12C[C@@]34C=CC(=O)[C@@](C)(CCC(=O)Nc5c(O)ccc(C(=O)O)c5O)[C@@H]3[C@H](C[C@@H]1C4)O2	1 (≈ 2.27 µM)	0.5 (≈ 1.13 µM)	1 (≈ 2.27 µM)	> 32	> 32	32 (≈ 72.5 µM)	–	–	MIC (Enterococcus faecalis): 2 µg/mL (≈ 4.53 µM); MIC (Staphylococcus aureus [6]): 2 µg/mL; Kd [8]: 17.3 nM; Ratio (Escherichia coli [9]): 1.16; deltaH (Escherichia coli [10]): -8.63 kJ/mol; -TdeltaS (Escherichia coli [11]): -33.3 kJ/mol; deltaG (Escherichia coli [12]): -41.9 kJ/mol
C=C1C[C@]23C=C(SC4CCCCC4)C(=O)[C@@](C)(CCC(=O)Nc4c(O)ccc(C(=O)O)c4O)[C@@H]2C[C@H]1CC3	2 (≈ 3.71 µM)	2 (≈ 3.71 µM)	2 (≈ 3.71 µM)	–	–	–	Active	Active	Activity (Staphylococcus aureus [15]): inactive
CC1(C)S[C@@H]2[C@H](NC(=O)[C@H](N)c3ccccc3)C(=O)N2[C@H]1C(=O)O	–	–	–	32 (≈ 91.6 µM)	16 (≈ 45.8 µM)	–	–	–	–
CC[C@H](C)CCCCC(=O)N[C@@H](CCN)C(=O)N[C@H](C(=O)N[C@@H](CCN)C(=O)N[C@H]1CCNC(=O)[C@H]([C@@H](C)O)NC(=O)[C@H](CCN)NC(=O)[C@H](CCN)NC(=O)[C@H](CC(C)C)NC(=O)[C@@H](Cc2ccccc2)NC(=O)[C@H](CCN)NC1=O)[C@@H](C)O (X1-[Dab]T[Dab][Dab][Dab][dF]L[Dab][Dab]T; lactam 4-C)	–	–	–	–	–	4 (≈ 3.32 µM)	–	–	–
C=C1C[C@]23C=C(Sc4ccoc4C)C(=O)[C@@](C)(CCC(=O)Nc4c(O)ccc(C(=O)O)c4O)[C@@H]2CC1CC3 (single isomer, unassigned)	2 (≈ 3.72 µM)	1 (≈ 1.86 µM)	1 (≈ 1.86 µM)	8 (≈ 14.9 µM)	8 (≈ 14.9 µM)	> 32	Active	Active	MIC (Enterococcus faecalis): 2 µg/mL (≈ 3.72 µM); MIC (Staphylococcus aureus [6]): 16 µg/mL; Activity (Staphylococcus aureus [16]): inactive
C=C1C[C@]23C=C(SCCC)C(=O)[C@@](C)(CCC(=O)Nc4c(O)ccc(C(=O)O)c4O)[C@@H]2CC1CC3 (single isomer, unassigned)	8 (≈ 16 µM)	4 (≈ 8.01 µM)	4 (≈ 8.01 µM)	–	–	–	Active	Active	–
C=C1C[C@]23C=C(Sc4ccccn4)C(=O)[C@@](C)(CCC(=O)Nc4c(O)ccc(C(=O)O)c4O)[C@@H]2CC1CC3 (single isomer, unassigned)	4 (≈ 7.48 µM)	2 (≈ 3.74 µM)	2 (≈ 3.74 µM)	–	–	–	Active	Active	–
C=C1C[C@]23C=C(Sc4ccc(I)cc4)C(=O)[C@@](C)(CCC(=O)Nc4c(O)ccc(C(=O)O)c4O)[C@@H]2CC1CC3 (single isomer, unassigned)	8 (≈ 12.1 µM)	4 (≈ 6.06 µM)	4 (≈ 6.06 µM)	–	–	–	Active	Active	–
C=C1C[C@]23C=C(SC(C)(C)C)C(=O)[C@@](C)(CCC(=O)Nc4c(O)ccc(C(=O)O)c4O)[C@@H]2CC1CC3 (single isomer, unassigned)	16 (≈ 31.1 µM)	8 (≈ 15.6 µM)	8 (≈ 15.6 µM)	–	–	–	Active	Active	–
